One test concerns NCI-H460. Kind of test: Cytotoxicity against NCIH460 cells after 48 hrs by XTT assay. The test is classed as functional, cell-based. The following applies: for Activity: Homo sapiens. The method in brief: (§1)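 XTT tetrazolium proliferation assay with 48 h compound exposure. IC50 was obtained by nonlinear regression from at least two independent experiments and reported as mean ± standard deviation.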
(In general: Formazan colour is commonly taken as a measure of viable cells.)

A further test deals with SF-268. Kind of test: Cytotoxicity against SF268 cells after 48 hrs by XTT assay. The format is functional, cell-based. As to conditions: for Activity: Homo sapiens. Put shortly: as §1
A further test relates to RKOp27. Kind of test: (§2) Cytotoxicity against RKOp27 cells after 48 hrs by XTT assay. As to conditions: Homo sapiens. The format is functional, cell-based. The method in brief: as §1
A further test concerns SK-OV-3. The test is described as follows: Cytotoxicity against SKOV3 cells after 48 hrs by XTT assay. The format is functional, cell-based. As to conditions: for Activity: Homo sapiens. The method in brief: as §1
A short description of test [1]: Cytotoxicity against KB/HeLa cells at 3.16 ug/ml after 48 hrs by XTT assay. The test is classed as functional. As to conditions: Homo sapiens.
The test system of test [2] is U-937. The test is described as follows: (§3) Effect on apoptosis in U937 cells assessed as increase in caspase 3 activation at <=10 uM after 24 hrs. The format is functional, cell-based. The following applies: Homo sapiens. Put shortly: (§4)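 U937 cells were treated for 24 h at up to 10 μM. Caspase 3/7 activity was then measured by cleavage of a DEVD rhodamine-110 substrate.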

The nature of test [3]: Cytotoxicity against multidrug resistant LT12 cells by XTT assay. The format is functional, Rattus norvegicus. Put shortly: as §1
Test [4] is described as follows: Cytotoxicity against KB/HeLa cells after 48 hrs by XTT assay. The test is classed as functional, cell-based, Homo sapiens. The method in brief:
as §1

Test [5] concerns P388. Kind of test: Cytotoxicity against P388 cells by XTT assay. The format is functional, Mus musculus. Put shortly: as §1
Test [6] in a line: as §2. The format is functional, cell-based, Homo sapiens. The method in brief: as §1
Test [7] is described as follows: Cell cycle arrest at G2/M phase in KB/HeLa cells after 24 hrs. As to conditions: Homo sapiens. The test is classed as functional, cell-based. The method in brief:
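KB/HeLa cells were exposed to several concentrations for 24 h alongside untreated reference cells. They were then stained with propidium iodide and analysed by flow cytometry for cell-cycle phase distribution.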

In test [8] the test system is L1210. Kind of test: Cytotoxicity against L1210 cells by XTT assay. The test is classed as functional, Mus musculus. The method in brief:
as §1

Test [9] is described as follows: Cytotoxicity against LT12 cells by XTT assay. The test is classed as functional, Rattus norvegicus. The method in brief:
as §1

Test [10] deals with P388. The test is described as follows: Cytotoxicity against adriamycin-resistant P388 Cells by XTT assay. The test is classed as functional, Mus musculus. The method in brief: as §1
For test [11], the system named is U-937. The test is described as §3. The test is classed as functional, cell-based. The following applies: Homo sapiens. The method in brief: as §4
This is another data set of the same source.

The subject of test [12] is L1210. The test is described as follows: Cytotoxicity against vincristine-resistant L1210 cells by XTT assay. The format is functional, Mus musculus. The method in brief: as §1

The source made the active and inactive calls. The rule behind the calls is not given here. Where only a bound is given, the exact number is not on record here.

This note sets out measurements from ChEMBL document CHEMBL1137554, “Synthesis and biological evaluation of novel cytotoxic azanaphthoquinone annelated pyrrolo oximes” (Bioorg Med Chem Lett, 2007).

What is called inhibition is the change of the read-out against control, counted positive when it falls. Read a low inhibition as little suppression.

As to `CN(C)CCn1cc2c(c1)/C(=N\OCCO)c1ccncc1C2=O`, the outcome in the test with NCI-H460, with SF-268, in the test on RKOp27 and in the test on SK-OV-3 was inactive. The same compound displayed an inhibition at 3.16 µg/mL in test [1] of less than 50%.
As to `CCOC(=O)CO/N=C1/c2ccncc2C(=O)c2cn(CCN(C)C)cc21`, the outcome in the test with NCI-H460, in the test with SF-268, with RKOp27 and with SK-OV-3 was inactive. This compound came in with an inhibition at 3.16 µg/mL in [1] of less than 50%.
Consider `CN(C)CCn1cc2c(c1)/C(=N\O)c1ccncc1C2=O`, for which the result in the test with NCI-H460, with SF-268, in the test with RKOp27 and with SK-OV-3 was inactive. Also, the inhibition at 3.16 µg/mL in test [1] is less than 50%.
Regarding `CN(C)CCn1ccc2c1C(=O)c1cnccc1/C2=N/OCCO`, the result (in the test on U-937 [2]; in test [7]; with U-937 [11]) was Active. Besides, the IC50 came out at 0.13 µmol in the test with NCI-H460; 1.39 µmol in the test with SF-268; 0.66 µmol in test [4]; 0.17 µmol in test [6]; 0.48 µmol in the test on SK-OV-3. In addition, the Activity in test [3] was 0.16 µM; in the test with P388 [5], 0.02 µM; in the test on L1210 [8] it was 0.07 µM; in test [9], 0.04 µM; in the test with P388 [10], 0.5 µM; in the test with L1210 [12], 0.16 µM.
On to `CN(C)CCn1ccc2c1C(=O)c1cnccc1/C2=N/O`, for which the IC50 (in the test on NCI-H460; in the test with SF-268; in test [4]; in test [6]; with SK-OV-3) was more than 12 µmol in each case.
For the compound `CCOC(=O)CO/N=C1/c2ccncc2C(=O)c2c1ccn2CCN(C)C`, the IC50 (in the test on NCI-H460; in the test with SF-268; in [4]; in test [6]; in the test on SK-OV-3) was more than 12 µmol throughout.
Take `CN(C)CCn1ccc2c1C(=O)c1cnccc1C2=O`: the IC50 with NCI-H460 was determined as 3.84 µmol; with SF-268, 4.71 µmol; in test [4], 11.04 µmol; in test [6], 2.35 µmol; in the test with SK-OV-3, 13.87 µmol.
On to `COc1cccc2c1C(=O)c1c(O)c3c(c(O)c1C2=O)C[C@@](O)(C(=O)CO)C[C@@H]3O[C@H]1C[C@H](N)[C@H](O)[C@H](C)O1` [DOXORUBICIN], for which the Activity was more than 3.4 µM in test [3]; 0.52 µM with P388 [5]; 0.221 µM in the test with L1210 [8]; 0.031 µM in test [9]; more than 3.4 µM in the test with P388 [10]; more than 3.4 µM in the test on L1210 [12].
Turning to `CN(C)CCO/N=C1/c2ccncc2C(=O)c2c1ccn2CCN(C)C`, the result (in the test with U-937 [2]; in test [7]; in the test on U-937 [11]) was Active. Further, the IC50 in the test with NCI-H460 is 0.23 µmol; with SF-268, 1.23 µmol; in [4], 0.67 µmol; in test [6] it was 0.41 µmol; in the test on SK-OV-3, 0.94 µmol. The Activity in test [3] came to 0.07 µM; with P388 [5] it was 0.02 µM; with L1210 [8], 0.05 µM; in [9] it was 0.03 µM; with P388 [10] it was 0.4 µM; in the test on L1210 [12], 0.11 µM.
As for `CO/N=C1/c2ccncc2C(=O)c2cn(CCN(C)C)cc21`, the result in the test with NCI-H460, in the test with SF-268, with RKOp27 and in the test on SK-OV-3 was inactive. Besides, the inhibition at 3.16 µg/mL in [1] was less than 50%.
As to `CN(C)CCn1cc2c(c1)C(=O)c1cnccc1C2=O`, the outcome in the test on NCI-H460, in the test on SF-268 and in the test on RKOp27 was inactive. Besides, in the test on SK-OV-3, the IC50 entry is “Not Active”. In addition, the inhibition at 3.16 µg/mL in test [1] is less than 50%.
Consider `CC(=O)O[C@H]1C(=O)[C@@]2(C)[C@H]([C@H](OC(=O)c3ccccc3)[C@]3(O)C[C@H](OC(=O)[C@H](O)[C@@H](NC(=O)c4ccccc4)c4ccccc4)C(C)=C1C3(C)C)[C@]1(OC(C)=O)CO[C@@H]1C[C@@H]2O` [PACLITAXEL], for which the Activity in test [3] was 0.368 µM; with P388 [5] it was 0.038 µM; with L1210 [8] it was 0.052 µM; in test [9] it was 0.005 µM; in the test on P388 [10], more than 3.4 µM; with L1210 [12] it was more than 3.4 µM.
Turning to `CN(C)CCO/N=C1/c2ccncc2C(=O)c2cn(CCN(C)C)cc21`, the outcome with NCI-H460, in the test on SF-268, with RKOp27 and with SK-OV-3 was inactive. In [1], the inhibition at 3.16 µg/mL was less than 50%.
With `CO/N=C1/c2ccncc2C(=O)c2c1ccn2CCN(C)C`, the IC50 in the test with NCI-H460 amounted to 0.79 µmol; in the test with SF-268, 2.43 µmol; in test [4], 1.21 µmol; in test [6] it was 1.16 µmol; with SK-OV-3, 2.24 µmol.
